From ChEMBL document CHEMBL1142379, “Substituted 2-oxo-azepane derivatives are potent, orally active gamma-secretase inhibitors” (Bioorg Med Chem Lett, 2008)
Activity calls are given as the source filed them. No cut-off for these calls is given here.

Assays:
Gamma-secretase = test: Inhibition of human gamma secretase in HEK293 cells assessed as reduction of amyloid beta level by ELISA; format: cell-based
[1] = Clearance in human microsomes assessed per mg of protein; format: ADME, Microsome
How it was run: (§1)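 Intrinsic clearance in human and mouse liver microsomes, expressed as µl/min/mg protein.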

[2] = Clearance in mouse microsomes assessed per mg of protein; format: ADME, Liver, Microsome; how it was run: as §1
Mus musculus [3] = test: Inhibition of human gamma secretase expressed in PS2APP transgenic mouse at 20 mg/kg, po after 3 days; format: functional, organism-based; set-up: dose 20 mg/kg
How it was run: (§2)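 PS2APP transgenic mice (human APP driven by neuron-specific Thy1 promoter) dosed 3 × 20 mg/kg po or ip; γ-secretase inhibition read as accumulation of CTFβ in total brain by Western blot, chemiluminescent band quantified and normalized to an endogenous control protein; reference inhibitor LY411575.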

Mus musculus [4] = test: Inhibition of human gamma secretase expressed in PS2APP transgenic mouse at 20 mg/kg, ip after 3 days; format: functional, organism-based; set-up: dose 20 mg/kg; how it was run: as §2
[5] = Solubility of the compound; format: physicochemical
[6] = Distribution coefficient, log D of the compound; format: physicochemical; conditions: octanol/water
MDR1 = test: Permeability from apical to basolateral side of pig LLC-PK1 cell transfected with human MDR1; format: ADME, cell-based, Sus scrofa; conditions: read-out: permeability
How it was run: (§3)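 Bidirectional transport across LLC-PK1 monolayers exogenously expressing human MDR1 (P-gp), compound at 1 μM; apical-to-basolateral and reverse permeabilities measured, export ratio derived; run with and without elacridar (5 μM) as transport inhibitor. Passive permeability estimated from experiments with active transport inhibited.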

[7] = Ratio of drug level in brain to plasma in PS2APP transgenic mouse at 20 mg/kg, po after 2 hrs; format: ADME, organism-based; set-up: dose 20 mg/kg, route oral; conditions: read-out: BPR
How it was run: (§4)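 Single 20 mg/kg oral dose in mice; plasma and brain concentrations taken at 2 h, brain/plasma ratio calculated; N = 3.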

LLC-PK1 [8] = test: Ratio of permeability from basolateral to apical over apical to basolateral side of the pig LLC-PK1 cell transfected with human MDR1 at 1 uM; format: ADME, cell-based, Sus scrofa; conditions: llc-pk1, 1 µM; how it was run: as §3
[9] = Drug level in PS2APP transgenic mouse brain at 20 mg/kg, po after 2 hrs; format: ADME, organism-based; set-up: dose 20 mg/kg, route oral; conditions: read-out: Drug uptake; how it was run: as §4
LLC-PK1 [10] = test: Ratio of permeability from basolateral to apical over apical to basolateral side of the pig LLC-PK1 cell transfected with human MDR1 at 1 uM in presence of elacridar; format: ADME, cell-based, Sus scrofa; conditions: llc-pk1, 1 µM; how it was run: as §3

Question: For `CC1(C)CCCNC(=O)C1N(Cc1ccc(C(=O)NC2CC2)cc1)S(=O)(=O)c1ccc(Cl)cc1` (centres undefined), which IC50 (Gamma-secretase) is on record?
Answer: The IC50 was 390 nM.

Question: What does the source list for `CC(C)C1CCNC(=O)C(N(Cc2ccc(C(=O)NC3CC3)cc2)S(=O)(=O)c2ccc(Cl)cc2)C1` (racemic)?
Answer: microsomal CLint [1]: 51 µL/min/mg; IC50 (Gamma-secretase): 40 nM; microsomal CLint [2]: 203 µL/min/mg

Question: With `O=C(NC1CC1)c1ccc(CN(C2CCCCNC2=O)S(=O)(=O)c2ccc(Cl)cc2)cc1` (centres undefined) as the molecule, how does the IC50 (Gamma-secretase) read?
Answer: Its IC50 is 170 nM.

Question: What does the source list for `CC1(C)CCNC(=O)[C@H](N(Cc2ccc(C(=O)NC3CC3)cc2)S(=O)(=O)c2ccc(Cl)cc2)C1`?
Answer: microsomal CLint [1]: 36 µL/min/mg; IC50 (Gamma-secretase): 15 nM; microsomal CLint [2]: 655 µL/min/mg

Question: For `CC(C)C[C@H](C(=O)NO)N(Cc1ccc2c(c1)OCO2)S(=O)(=O)c1ccc(Cl)cc1`, which IC50 (Gamma-secretase) is on record?
Answer: The IC50 was 2600 nM.

Question: Which IC50 (Gamma-secretase) does the source give for `O=C1NCCC1N(Cc1ccc2c(c1)OCO2)S(=O)(=O)c1ccc(Cl)cc1` (centres undefined) here?
Answer: Its IC50 is greater than 20000 nM.

Question: With `CC1(C)CCNC(=O)C(N(Cc2ccc(C(=O)NC3CC3)cc2)S(=O)(=O)c2ccc(Cl)cc2)C1` (centres undefined) as the molecule, how does the microsomal CLint [1] read?
Answer: Its microsomal CLint is 45 µL/min/mg.

Question: And the IC50 (Gamma-secretase)?
Answer: Its IC50 is 6 nM.

Question: And the microsomal CLint [2]?
Answer: Its microsomal CLint is 191 µL/min/mg.

Question: Which Activity (Mus musculus [3]) does the source give for `O=C(NC1CC1)c1ccc(CN([C@@H]2CC(F)(F)CCNC2=O)S(=O)(=O)c2ccc(Cl)cc2)cc1` here?
Answer: The Activity was “inactive”.

Question: What about the microsomal CLint [1] of the same molecule?
Answer: Its microsomal CLint is 1.9 µL/min/mg.

Question: And the Activity (Mus musculus [4])?
Answer: Its Activity is “inactive”.

Question: What about the IC50 (Gamma-secretase) of the same molecule?
Answer: The IC50 was 4 nM.

Question: And the microsomal CLint [2]?
Answer: The microsomal CLint was 2.2 µL/min/mg.

Question: Which results are given for `CC(C)C[C@H](C(N)=O)N(Cc1ccc2c(c1)OCO2)S(=O)(=O)c1ccc(Cl)cc1`?
Answer: solubility [5]: < 1 µg/mL; logD [6]: > 3; microsomal CLint [1]: 34 µL/min/mg; IC50 (Gamma-secretase): 8 nM; microsomal CLint [2]: 282 µL/min/mg

Question: For `COc1ccc(CN([C@@H]2CC(F)(F)CCNC2=O)S(=O)(=O)c2ccc(Cl)cc2)cn1`, which Papp A→B (MDR1) is on record?
Answer: Its Papp A→B is 28 ×10⁻⁶ cm/s.

Question: What about the Kp at 2 h [7] of the same molecule?
Answer: Its Kp at 2 h is 0.06.

Question: And the Activity (Mus musculus [3])?
Answer: Its Activity is “Active”.

Question: What about the microsomal CLint [1] of the same molecule?
Answer: The microsomal CLint was 9 µL/min/mg.

Question: What about the IC50 (Gamma-secretase) of the same molecule?
Answer: Its IC50 is 30 nM.

Question: And the Ratio (LLC-PK1 [8])?
Answer: The Ratio was 2.2.

Question: And the microsomal CLint [2]?
Answer: The microsomal CLint was 72 µL/min/mg.

Question: And the concentration at 2 h [9]?
Answer: The concentration at 2 h was 60 ng/g.

Question: What about the Ratio (LLC-PK1 [10]) of the same molecule?
Answer: Its Ratio is 1.

Question: Which results are given for `O=C(NC1CC1)c1ccc(CN(C2CC(C(F)(F)F)CCNC2=O)S(=O)(=O)c2ccc(Cl)cc2)cc1` (racemic)?
Answer: microsomal CLint [1]: 19 µL/min/mg; IC50 (Gamma-secretase): 20 nM; microsomal CLint [2]: 39 µL/min/mg

Question: Which IC50 (Gamma-secretase) does the source give for `CN(C)C(=O)c1ccc(CN(C2CCCCNC2=O)S(=O)(=O)c2ccc(Cl)cc2)cc1` (centres undefined) here?
Answer: Its IC50 is 2000 nM.

Question: With `O=C1NCCCC1N(Cc1ccc2c(c1)OCO2)S(=O)(=O)c1ccc(Cl)cc1` (centres undefined) as the molecule, how does the IC50 (Gamma-secretase) read?
Answer: Its IC50 is 14000 nM.

Question: With `CC1(C)CCCC(N(Cc2ccc(C(=O)NC3CC3)cc2)S(=O)(=O)c2ccc(Cl)cc2)C(=O)N1` (centres undefined) as the molecule, how does the IC50 (Gamma-secretase) read?
Answer: Its IC50 is greater than 20000 nM.

Question: With `O=C1NCCCCCC1N(Cc1ccc2c(c1)OCO2)S(=O)(=O)c1ccc(Cl)cc1` (centres undefined) as the molecule, how does the IC50 (Gamma-secretase) read?
Answer: Its IC50 is 9000 nM.

Question: For `COc1ccc(CN([C@@H]2CC(F)(F)CCNC2=O)S(=O)(=O)c2ccc(Cl)cc2)c(F)c1`, which microsomal CLint [1] is on record?
Answer: The microsomal CLint was 13 µL/min/mg.

Question: What about the IC50 (Gamma-secretase) of the same molecule?
Answer: Its IC50 is 20 nM.

Question: What about the microsomal CLint [2] of the same molecule?
Answer: Its microsomal CLint is 105 µL/min/mg.

Question: Which IC50 (Gamma-secretase) does the source give for `O=C(O)CCc1ccc(CN([C@@H]2CCCCNC2=O)S(=O)(=O)c2ccc(Cl)cc2)cc1` here?
Answer: Its IC50 is 140 nM.

Question: With `COc1ccc(CN(C2CCCCNC2=O)S(=O)(=O)c2ccc(Cl)cc2)c(F)c1` (centres undefined) as the molecule, how does the IC50 (Gamma-secretase) read?
Answer: The IC50 was 150 nM.

Question: Which microsomal CLint [2] does the source give for `O=C(NC1CC1)c1ccc(CN([C@@H]2CCC(F)(F)CNC2=O)S(=O)(=O)c2ccc(Cl)cc2)cc1` here?
Answer: The microsomal CLint was 5.4 µL/min/mg.

Question: Which Kp at 2 h [7] does the source give for `COc1ccc(CN([C@@H]2CC(F)(F)CCNC2=O)S(=O)(=O)c2ccc(Cl)cc2)c(F)c1F` here?
Answer: Its Kp at 2 h is less than 0.1.

Question: What about the microsomal CLint [1] of the same molecule?
Answer: The microsomal CLint was 19 µL/min/mg.

Question: And the microsomal CLint [2]?
Answer: The microsomal CLint was 121 µL/min/mg.

Question: With `NC(=O)c1ccc(CN([C@@H]2CCCCNC2=O)S(=O)(=O)c2ccc(Cl)cc2)cc1` as the molecule, how does the IC50 (Gamma-secretase) read?
Answer: The IC50 was 80 nM.

Question: For `CC1(C)CCC(N(Cc2ccc(C(=O)NC3CC3)cc2)S(=O)(=O)c2ccc(Cl)cc2)C(=O)NC1` (centres undefined), which IC50 (Gamma-secretase) is on record?
Answer: Its IC50 is 3500 nM.

Question: With `COc1ccc(CN(C2CCCCNC2=O)S(=O)(=O)c2ccc(Cl)cc2)cn1` (centres undefined) as the molecule, how does the IC50 (Gamma-secretase) read?
Answer: Its IC50 is 900 nM.

Question: Which results are given for `CC(C)(C)C1CCNC(=O)C(N(Cc2ccc(C(=O)NC3CC3)cc2)S(=O)(=O)c2ccc(Cl)cc2)C1` (racemic)?
Answer: microsomal CLint [1]: 93 µL/min/mg; IC50 (Gamma-secretase): 120 nM; microsomal CLint [2]: 110 µL/min/mg
